# Experimental data gathered from unrelated publications.
# Protocols differ between the studies behind these lines.
# Cell line: MV4-11
# Effect on: cell growth or viability
Structure (SMILES),method,time,quantity,result
CC(C)Nc1ccnc(Nc2ccc(C(N)=O)cc2)n1,ATP luminescence,72 h,EC50,2530 nM
Cn1cc(-c2cc(N3CCCCS3(=O)=O)ccc2Oc2ccc(F)cc2F)c2c(F)c[nH]c2c1=O,CCK-8,72 h,GI50,3.5 nM
c1cc(Nc2nccc(NC3CCCCC3)n2)cc(-c2cnccn2)c1,ATP luminescence,72 h,EC50,53 nM
COc1cc(-c2ncn(/C=C\C(=O)OC(C)C)n2)cc(C(F)(F)F)c1,,72 h,IC50,28 nM
CC(C)Nc1ccnc(Nc2cccc(-c3ccccn3)c2)n1,ATP luminescence,72 h,EC50,4820 nM
Cc1ncsc1-c1ccc(CNC(=O)[C@@H]2C[C@H](O)CN2C(=O)[C@@H](NC(=O)C2(F)CC2)C(C)(C)C)c(OCCc2ccc(CN3CCN(c4cc(-c5ccccc5O)nnc4N)CC3)cc2)c1,ATP luminescence,7 days,IC50,1700 nM
N[C@H]1CC[C@H](N[C@@H]2C[C@H]2c2ccccc2)CC1,resazurin,96 h,EC50,0.1 nM
CC(C)[C@H](N)C(=O)N1CCC[C@H]1B(O)O,ATP luminescence,48 h,IC50,78 nM
NNCCc1ccccc1,resazurin,96 h,EC50,> 2000 nM
N[C@@H](CC(=O)N1CCN(C(c2ccc(F)cc2)c2ccc(F)cc2)CC1)C(=O)N1Cc2ccccc2C1,ATP luminescence,24 h,IC50,1480 nM
CC(C)C[C@H](NC(=O)[C@H](Cc1ccccc1)NC(=O)c1cnccn1)B(O)O,ATP luminescence,,IC50,3.9 nM
c1cc(Nc2nccc(NC3CCCCC3)n2)cc(-c2ncco2)c1,ATP luminescence,72 h,EC50,511 nM
C#CCN(C)Cc1ccccc1,resazurin,96 h,EC50,> 2000 nM
Nc1ncc(-c2cnn(C3CCNCC3)c2)cc1-c1nnc(CC2CC2)o1,trypan blue,72 h,IC50,157 nM
CN1CCN(C(=O)[C@H](CCCN[C@@H]2C[C@H]2c2ccc(F)cc2)NC(=O)c2ccc(-n3ccnn3)cc2)CC1,resazurin,96 h,EC50,4.2 nM
Cc1cc2c(cc1N1C(=O)c3cccc4c(CCCO)ccc(c34)C1=O)n(C)c(=O)n2C (racemic),resazurin,,GI50,2630 nM
